≈ marks a conversion by molar mass, not a printed value.
What was measured:
[1] = target: Beta-3 adrenergic receptor (Rattus norvegicus) (UniProt P26255); assay: Stimulation of GDP binding against beta-3 adrenergic receptor in brown adipose tissue (BAT) mitochondria of rats after peroral administration (Dose necessary to produce 50% of the isoprenaline effect).
[2] = tested on: Rattus norvegicus; assay: Ratio of the dose (D500, peroral administration) elevating the rat heart rate to 500 bpm and GDP ED50.; type: functional
[3] = Aqueous solubility at a pH 7; type: physicochemical; conditions: read-out: S
Summary of the method: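 Aqueous solubility was measured on the hydrochloride salts in aqueous buffer of 0.15 M sodium chloride and 0.01 M sodium dihydrogen phosphate at pH 7. Values are given in mg mL⁻¹.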

[4] = Partition coefficient (logP); type: physicochemical; conditions: octanol/water
Summary of the method: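 log P is the octanol–water partition coefficient.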

[5] = target: Beta-3 adrenergic receptor (Rattus norvegicus) (UniProt P26255); assay: Dose of the compound (peroral administration) to […] GDP binding against Beta-3 adrenergic receptor in brown adipose tissue(BAT mitochondria) of rats. [Dose necessary to produce 50% of the isoprenaline effect]

Chain of Beta-3 adrenergic receptor (Rattus norvegicus) (P26255 whole entry): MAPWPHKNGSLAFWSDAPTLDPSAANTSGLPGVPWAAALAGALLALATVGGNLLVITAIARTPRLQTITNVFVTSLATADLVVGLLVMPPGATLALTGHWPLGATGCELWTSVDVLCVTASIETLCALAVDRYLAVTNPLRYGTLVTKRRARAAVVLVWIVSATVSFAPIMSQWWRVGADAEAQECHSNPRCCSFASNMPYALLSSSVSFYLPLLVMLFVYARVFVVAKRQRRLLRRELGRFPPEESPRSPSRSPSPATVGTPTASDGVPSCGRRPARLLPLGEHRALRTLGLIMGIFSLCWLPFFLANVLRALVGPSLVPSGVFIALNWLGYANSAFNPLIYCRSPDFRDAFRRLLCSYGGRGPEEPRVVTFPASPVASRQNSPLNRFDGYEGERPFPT

For `O=C(COc1ccc(OCCNCC(O)COc2ccccc2)cc1)N1CCOCC1` (centres undefined), the GDP ED50 [1] was 0.54 mg/kg and the Selectivity index [2] was over 100.
Compound `COCCNC(=O)COc1ccc(OCCNC[C@@H](O)COc2ccccc2)cc1` has a GDP ED50 [1] of 69.9 mg/kg.
For `COCCCNC(=O)COc1ccc(OCCNCC(O)COc2ccccc2)cc1` (centres undefined), the GDP ED50 [1] was 0.83 mg/kg and the Selectivity index [2] was over 100.
In the case of `O=C(COc1ccc(OCCNCC(O)COc2ccccc2)cc1)N1CCCO1` (centres undefined), the GDP ED50 [1] is reported as 0.49 mg/kg.
Compound `COCC(C)NC(=O)COc1ccc(OCCNCC(O)COc2ccccc2)cc1` (centres undefined) has a GDP ED50 [1] of 3.88 mg/kg.
In the case of `O=C(COc1ccc(OCCNCC(O)COc2ccccc2)cc1)NCCO` (centres undefined), the GDP ED50 [1] is reported as 0.67 mg/kg and the Selectivity index [2] is reported as over 100.
Work on `O=C(COc1ccc(OCCNCC(O)COc2ccccc2)cc1)N1Cc2ccccc2C1` (centres undefined) yielded a GDP ED50 [1] of 1.3 mg/kg.
For `NC(=O)COc1ccc(OCCNCC(O)COc2ccccc2F)cc1` (centres undefined), the GDP ED50 [1] was 2.24 mg/kg and the Selectivity index [2] was over 10.
In the case of `O=C(COc1ccc(OCCNCC(O)COc2ccccc2)cc1)NC1CCCC1` (centres undefined), the GDP ED50 [1] is reported as 3.1 mg/kg and the Selectivity index [2] is reported as over 10.
Work on `CN(Cc1ccccc1)C(=O)COc1ccc(OCCNCC(O)COc2ccccc2)cc1` (centres undefined) yielded a GDP ED50 [1] of 8.6 mg/kg.
With `O=C(COc1ccc(OCCNCC(O)COc2ccccc2)cc1)NCc1ccc(Cl)cc1Cl` (centres undefined) the GDP ED50 [1] was 2.77 mg/kg.
With `CN(C)C(=O)COc1ccc(OCCNCC(O)COc2ccccc2)cc1` (centres undefined) the GDP ED50 [1] was 1.4 mg/kg and the Selectivity index [2] was over 50.
`CNC(=O)COc1ccc(OCCNCC(O)COc2ccccc2F)cc1` (centres undefined) showed a GDP ED50 [1] of 1.1 mg/kg and a Selectivity index [2] of over 50.
In the case of `CC(C)CNC(=O)COc1ccc(OCCNCC(O)COc2ccccc2)cc1` (centres undefined), the GDP ED50 [1] is reported as 3.2 mg/kg.
`CCC(C)NC(=O)COc1ccc(OCCNCC(O)COc2ccccc2)cc1` (centres undefined) gave a GDP ED50 [1] of 1.7 mg/kg.
Work on `O=C(COc1ccc(OCCNCC(O)COc2ccccc2)cc1)NCc1ccccc1` (centres undefined) yielded a GDP ED50 [1] of 0.25 mg/kg, a solubility [3] of 40 µg/mL (≈ 88.8 µM) and a logP [4] of 3.2. For the same compound, the Selectivity index [2] was over 100.
In the case of `O=C(COc1ccc(OCCNCC(O)COc2ccccc2)cc1)NCCOc1ccccc1` (centres undefined), the GDP ED50 [1] is reported as 0.72 mg/kg and the Selectivity index [2] is reported as over 100.
`O=C(COc1ccc(OCCNCC(O)COc2ccccc2)cc1)NO` (centres undefined) showed a GDP ED50 [1] of 0.5 mg/kg and a Selectivity index [2] of over 100.
`NC(=O)COc1ccc(OCCNCC(O)COc2ccccc2)cc1` (centres undefined) showed a GDP ED50 [1] of 0.3 mg/kg, a solubility [3] of 400 µg/mL (≈ 1110 µM) and a logP [4] of 1.1. It also gave a Selectivity index [2] of over 100.
With `O=C(COc1ccc(OCCNCC(O)COc2ccccc2)cc1)NCc1cccs1` (centres undefined) the GDP ED50 [1] was 0.69 mg/kg.
Work on `O=C(COc1ccc(OCCNCC(O)COc2ccccc2)cc1)Nc1ccccc1` (centres undefined) yielded a GDP ED50 [1] of 1.38 mg/kg.
In the case of `NNC(=O)COc1ccc(OCCNCC(O)COc2ccccc2)cc1` (centres undefined), the GDP ED50 [1] is reported as 1.15 mg/kg.
Compound `CC(C)NC(=O)COc1ccc(OCCNCC(O)COc2ccccc2)cc1` (centres undefined) has a GDP ED50 [1] of 0.4 mg/kg, a solubility [3] of 900 µg/mL (≈ 2240 µM) and a logP [4] of 2.4. It also gave a Selectivity index [2] of over 100.
For `O=C(COc1ccc(OCCNCC(O)COc2ccccc2)cc1)NCc1ccc(Cl)cc1` (centres undefined), the GDP ED50 [1] was 0.92 mg/kg and the Selectivity index [2] was over 50.
In the case of `CNC(=O)COc1ccc(OCCNC[C@H](O)COc2ccccc2)cc1`, the GDP ED50 [1] is reported as 0.57 mg/kg and the Selectivity index [2] is reported as over 100.
`O=C(COc1ccc(OCCNCC(O)COc2ccccc2)cc1)NCc1ccco1` (centres undefined) gave a GDP ED50 [1] of 1.53 mg/kg.
Work on `CC(NC(=O)COc1ccc(OCCNCC(O)COc2ccccc2)cc1)c1ccccc1` (centres undefined) yielded a GDP ED50 [1] of 0.96 mg/kg and a Selectivity index [2] of over 10.
With `CNC(=O)COc1cccc(OCCNCC(O)COc2ccccc2)c1` (centres undefined) the GDP ED50 [1] was 0.31 mg/kg and the Selectivity index [2] was 74.
In the case of `CCCNC(=O)COc1ccc(OCCNCC(O)COc2ccccc2)cc1` (centres undefined), the solubility [3] is reported as 600 µg/mL (≈ 1490 µM), the GDP ED50 [5] is reported as 0.2 mg/kg and the logP [4] is reported as 2.4. It also gave a Selectivity index [2] of over 100.
In the case of `C=CCNC(=O)COc1ccc(OCC(C)NCC(O)COc2ccccc2)cc1` (centres undefined), the GDP ED50 [1] is reported as 1.03 mg/kg and the Selectivity index [2] is reported as over 20.
For `O=C(COc1ccc(OCCNCC(O)COc2ccccc2)cc1)N1CCc2ccccc2C1` (centres undefined), the GDP ED50 [1] was 0.44 mg/kg and the Selectivity index [2] was over 100.
Work on `O=C(COc1ccc(OCCNC[C@H](O)COc2ccccc2)cc1)NCCO` yielded a GDP ED50 [1] of 0.77 mg/kg and a Selectivity index [2] of over 50.
Compound `O=C(COc1ccc(OCCNCC(O)COc2ccccc2)cc1)NCCCO` (centres undefined) has a GDP ED50 [1] of 0.47 mg/kg, a solubility [3] of 36000 µg/mL (≈ 86000 µM) and a logP [4] of 0.5. The Selectivity index [2] was over 100.
Work on `COCCNC(=O)COc1ccc(OCCNC[C@H](O)COc2ccc(O)cc2)cc1` yielded a GDP ED50 [1] of 4.16 mg/kg.
For `O=C(COc1ccc(OCCNCC(O)COc2ccccc2)cc1)NC1CC1` (centres undefined), the GDP ED50 [1] was 0.79 mg/kg and the Selectivity index [2] was over 50.
For `O=C(COc1ccc(OCCNCC(O)COc2ccccc2)cc1)NOCc1ccccc1` (centres undefined), the GDP ED50 [1] was 0.48 mg/kg.
`CCNC(=O)COc1ccc(OCCNCC(O)COc2ccccc2)cc1` (centres undefined) gave a GDP ED50 [1] of 0.5 mg/kg and a Selectivity index [2] of over 100.
Work on `O=C(COc1ccc(OCCNCC(O)COc2ccccc2)cc1)N1CCCCC1` (centres undefined) yielded a GDP ED50 [1] of 0.4 mg/kg, a solubility [3] of 2000 µg/mL (≈ 4670 µM) and a logP [4] of 2.6. The Selectivity index [2] was over 100.
Compound `CC(CO)NC(=O)COc1ccc(OCCNCC(O)COc2ccccc2)cc1.O` (centres undefined) has a GDP ED50 [1] of 0.85 mg/kg and a Selectivity index [2] of over 50.
Compound `CNC(=O)COc1ccc(OCC(C)NCC(O)COc2ccccc2)cc1` (centres undefined) has a GDP ED50 [1] of 0.25 mg/kg and a Selectivity index [2] of over 10.
Compound `C=CCNC(=O)COc1ccc(OCCNCC(O)COc2ccccc2)cc1` (centres undefined) has a GDP ED50 [1] of 0.64 mg/kg and a Selectivity index [2] of over 100.
`CCN(CC)C(=O)COc1ccc(OCCNCC(O)COc2ccccc2)cc1` (centres undefined) showed a GDP ED50 [1] of 1.16 mg/kg and a Selectivity index [2] of 33.
Compound `NC(=O)CNC(=O)COc1ccc(OCCNCC(O)COc2ccccc2)cc1` (centres undefined) has a GDP ED50 [1] of 1.18 mg/kg and a Selectivity index [2] of over 50.
For `COCCNC(=O)COc1ccc(OCCNCC(O)COc2ccccc2)cc1` (centres undefined), the GDP ED50 [1] was 0.24 mg/kg, the solubility [3] was 11000 µg/mL (≈ 26300 µM) and the logP [4] was 1.7. It also gave a Selectivity index [2] of over 100.
For `CCCCNC(=O)COc1ccc(OCCNCC(O)COc2ccccc2)cc1` (centres undefined), the GDP ED50 [1] was 1.5 mg/kg and the Selectivity index [2] was over 100.
`O=C(COc1ccc(OCCNCC(O)COc2ccccc2)cc1)N1CCCC1` (centres undefined) gave a GDP ED50 [1] of 1.8 mg/kg and a Selectivity index [2] of over 50.
Work on `O=C(COc1ccc(OCCNCC(O)COc2ccccc2)cc1)NCCc1ccccc1` (centres undefined) yielded a GDP ED50 [1] of 1.23 mg/kg and a Selectivity index [2] of over 50.
`COCCNC(=O)COc1ccc(OCCNC[C@H](O)COc2ccccc2)cc1` gave a GDP ED50 [1] of 0.34 mg/kg and a Selectivity index [2] of over 100.
`CNC(=O)COc1ccc(OCCNCC(O)COc2ccccc2)cc1` (centres undefined) showed a GDP ED50 [1] of 1.2 mg/kg and a Selectivity index [2] of over 50.
For `O=C(COc1ccc(OCCNCC(O)COc2ccccc2F)cc1)N1CCCCC1` (centres undefined), the GDP ED50 [1] was 7.9 mg/kg.

Source: ChEMBL document CHEMBL1126292, “Selective beta 3-adrenergic agonists of brown adipose tissue and thermogenesis. 2. [4-[2-[(2-Hydroxy-3-phenoxypropyl)amino]ethoxy]phenoxy]acetamides” (J Med Chem, 1992)
